pIC50: −log10 of the molar value. Active and inactive are the calls of the source. The rule behind the calls is not given here.

Data set [1] is described as follows: Therapeutic index, ratio of CC50 for human CEM-GFP cells to IC50 for antiviral activity against HIV-1 NL4-3 infected in human CEM-GFP cells. The format is toxicity, cell-based. The following applies: read-out: Ratio CC50/IC50. The gist of the method: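 IC50 was determined from p24 ELISA 72 h after 0.5 MOI HIV-1 NL4-3 infection with compound at different concentrations. Therapeutic index = CC50/IC50.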

The subject of data set [2] is Human immunodeficiency virus 1. Put plainly: Antiviral activity against HIV-1 NL4-3 infected in human CEM-GFP cells assessed as suppression of viral replication by measuring reduction in p24 level measured at 72 hrs post-infection by ELISA. In kind it is functional, organism-based. The following applies: Human immunodeficiency virus 1, NL4-3, CEM-GFP. In outline:
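Cells were incubated with 0.5 MOI virus in the presence of polybrene at 37 °C for 4 h with intermittent mixing, then washed and plated in complete RPMI-1640. Compound added at different concentrations, with untreated and DMSO controls. PBMC were PHA-activated. Supernatant p24 measured by capture ELISA (A450) at 72 h. % inhibition calculated relative to untreated cells.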

The nature of data set [3]: Cytotoxicity against human CEM-GFP cells assessed as reduction in cell viability after 48 hrs by MTT assay. In kind it is cell-based. The gist of the method:
(§1)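 Cells were seeded at 25,000/well in complete medium with compound at different concentrations, with untreated and DMSO controls, and incubated 48 h. MTT (5 mg/mL stock) was added for 4 h at 37 °C in the dark. Formazan was dissolved in isopropanol and A570 read. CC50 and highest non-cytotoxic concentration were derived from this assay.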
(In general: Formazan colour is commonly taken as a measure of viable cells.)

Data set [4] in a line: Cytotoxicity against human TZM-bl cells assessed as maximum non-cytotoxic concentration after 48 hrs by MTT assay. The format is cell-based. The settings on record: read-out: MNCC. In outline: as §1
The test system of data set [5] is Human immunodeficiency virus 1. Put plainly: Antiviral activity against HIV-1 NL4-3 infected in human TZM-bl cells assessed as reduction in viral replication at 1000 nM measured at 48 hrs post-infection by steady-glo reporter gene assay relative to control. The format is functional. The following applies: Human immunodeficiency virus 1, NL4-3, TZM-bl. In outline:
(§2)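 TZM-bl cells (0.15×10^6/well) were infected with 0.5 MOI HIV-1 NL4-3 12 h after seeding and treated at the highest non-cytotoxic concentration, which was set by MTT assay. At 48 h post-infection, cells were lysed and mixed 1:1 with Steady-Glo substrate, and luminescence was read.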
For orientation: A reporter such as luciferase makes a cellular process visible.

Data set [6] has as its target Human immunodeficiency virus type 1 reverse transcriptase (Human immunodeficiency virus 1) (UniProt Q72547). The following applies: 500 nM.
Data set [7] has as its system Human immunodeficiency virus 1. Briefly: Antiviral activity against HIV1 NL4-3 infected in human TZM-bl cells assessed as reduction in viral replication at 100 nM measured at 48 hrs post-infection by steady-glo reporter gene assay relative to control. In kind it is functional. The following applies: Human immunodeficiency virus 1, NL4-3, TZM-bl. In outline: as §2
In data set [8] the test system is Human immunodeficiency virus 1. Briefly: Antiviral activity against HIV1 NL4-3 infected in human TZM-bl cells assessed as reduction in viral replication at 500 nM measured at 48 hrs post-infection by steady-glo reporter gene assay relative to control. In kind it is functional. The following applies: Human immunodeficiency virus 1, NL4-3, TZM-bl. In outline: as §2

Data set [9] deals with Protease (Human immunodeficiency virus 1) (UniProt Q9YQ12). Briefly: Inhibition of HIV-1 protease at 500 nM using synthetic peptide as substrate after 15 mins by fluorimetric based assay. In outline:
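Cell-free fluorometric protease kit. HIV-1 protease was diluted in reaction buffer and loaded at 10 nmol/well with or without compound. Indinavir served as positive control, with untreated and DMSO controls. Fluorescence (Ex/Em 330/450 nm) was read 15 min after addition. n = 3.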

Protease (Human immunodeficiency virus 1), sequence (Q9YQ12 as listed by the source): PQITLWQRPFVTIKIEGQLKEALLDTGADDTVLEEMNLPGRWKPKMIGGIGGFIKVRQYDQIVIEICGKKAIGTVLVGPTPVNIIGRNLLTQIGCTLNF

`Cc1cn([C@H]2C[C@H](N=[N+]=[N-])[C@@H](CO)O2)c(=O)[nH]c1=O` [ZIDOVUDINE]: the selectivity ratio in data set [1] came to 1090. Further, the negative logarithm of the IC50 (pIC50) (as a rule, −log10 of the IC50, conventionally taken in molar units) in data set [2] was 7.89. Besides, the 50% cytotoxic concentration (CC50) (commonly the concentration giving 50% cytotoxicity) at 48 h in data set [3] stood at 13.9 µM.
Turning to `CCNC(=O)c1noc(-c2cc(C(C)C)c(O)cc2O)c1-c1ccc(CN2CCOCC2)cc1` [LUMINESPIB], the MNTC at 48 h in data set [4] is 1000 nM. Also, in data set [5], the inhibition (in general, the share of the control response that was lost under treatment) at 1 µM was 88.3%. In addition, in data set [1], the selectivity ratio amounted to 470. Further, in [2], the pIC50 is 7.18. The CC50 at 48 h in [3] is 31.1 µM.
For `COc1ccc(-c2cc(CC(=O)Nc3cccc(C)c3)no2)cc1`, the MNTC at 48 h in [4] worked out at 1000 nM. In addition, the inhibition at 1 µM in data set [5] is 95.5%. For the same compound, in [1], the selectivity ratio came to 55.1. In data set [2], the pIC50 is 6.55. Besides, the half-maximal cytotoxic concentration (CC50) at 48 h in data set [3] is 15.7 µM.
Regarding `O=C(Cc1cc(-c2ccco2)on1)Nc1ccc(O)cc1`, the MNTC at 48 h in data set [4] amounted to 1000 nM. Moreover, in [5], the inhibition at 1 µM amounted to 53.1%.
As to `Cc1ccnc2c1NC(=O)c1cccnc1N2C1CC1`, the inhibition entry in data set [6] is “Active”.
In the case of `COc1ccc(NC(=O)Cc2cc(-c3ccccc3)on2)cc1`, the MNTC at 48 h in data set [4] came to 1000 nM. Further, the inhibition at 1 µM in [5] worked out at 59.6%.
`CCCNC(=O)Cc1cc(-c2ccccc2)on1`: the MNTC at 48 h in data set [4] is 100 nM. Further, in [7], the inhibition at 0.1 µM is 60.9%.
Regarding `O=C(Cc1cc(-c2ccccc2)on1)Nc1ccc(Cl)cc1`, in data set [4], the MNTC at 48 h came out at 100 nM. In addition, the inhibition at 0.1 µM in data set [7] turned out to be 49%.
Consider `Cc1ccccc1NC(=O)Cc1cc(-c2ccccc2)on1`, for which the MNTC at 48 h in [4] amounted to 1000 nM. The inhibition at 1 µM in [5] is 23.5%.
With `Cc1cccc(NC(=O)Cc2cc(-c3ccccc3)on2)c1`, in data set [4], the MNTC at 48 h was 100 nM. Moreover, the inhibition at 0.1 µM in data set [7] was determined as 33.3%.
Taken in the same sequence, the figures for `COC(=O)c1ccc(NC(=O)Cc2cc(-c3ccccc3)on2)cc1` were 100 nM and 27.7%.
On to `O=C(Cc1cc(-c2ccccc2)on1)Nc1ccccc1`, for which, in data set [4], the MNTC at 48 h was found to be 1000 nM. Besides, the inhibition at 1 µM in data set [5] was found to be 89.1%. In addition, the selectivity ratio in [1] came out at 79.8. Besides, in data set [2], the pIC50 was 6.54. In addition, the CC50 at 48 h in data set [3] was 23 µM.
As to `Cc1ccc(NC(=O)Cc2cc(-c3ccccc3)on2)cc1`, the MNTC at 48 h in data set [4] turned out to be 1000 nM. Further, the inhibition at 1 µM in data set [5] came to 98.4%. The selectivity ratio in data set [1] was 507. Also, the pIC50 in [2] is 7.06. Besides, in [3], the CC50 at 48 h came out at 44 µM.
Regarding `O=C(Cc1cc(-c2ccccc2)on1)Nc1ccc(F)cc1`, the MNTC at 48 h in [4] stood at 500 nM. Besides, the selectivity ratio in data set [1] was 136. For the same compound, the inhibition at 0.5 µM in data set [8] is 85.4%. For the same compound, the negative logarithm of the IC50 (pIC50) in data set [2] was 7.06. For the same compound, the 50% cytotoxic concentration (CC50) at 48 h in data set [3] is 11.8 µM.
`Cc1ccc(NC(=O)Cc2cc(-c3cccs3)on2)cc1`: the MNTC at 48 h in data set [4] is 100 nM. The inhibition at 0.1 µM in [7] worked out at 56.9%.
On to `O=C(Cc1cc(-c2ccccc2)on1)Nc1ccccc1O`, for which, in data set [4], the MNTC at 48 h amounted to 1000 nM. Further, in data set [5], the inhibition at 1 µM is 94.8%. Further, in [1], the selectivity ratio turned out to be 170. For the same compound, the pIC50 in data set [2] was 6.60. Further, in data set [3], the half-maximal cytotoxic concentration (CC50) at 48 h turned out to be 42.9 µM.
In the case of `O=C(Cc1cc(-c2ccccc2)on1)Nc1ccc(O)cc1`, the MNTC at 48 h in [4] stood at 1000 nM. The inhibition at 1 µM in data set [5] worked out at 13.4%.
For `CC(C)(C)NC(=O)[C@@H]1CN(Cc2cccnc2)CCN1C[C@@H](O)C[C@@H](Cc1ccccc1)C(=O)N[C@H]1c2ccccc2C[C@H]1O`, the inhibition entry in data set [9] was “Active”.

The values above are taken from ChEMBL document CHEMBL4311980, “Discovery of 2-isoxazol-3-yl-acetamide analogues as heat shock protein 90 (HSP90) inhibitors with significant anti-HIV activity” (Eur J Med Chem, 2019).
